Laboratory results taken from ChEMBL document CHEMBL5357044, “Discovery of a dual-acting inhibitor of interleukin-1β and STATs for the treatment of inflammatory bowel disease” (RSC Med Chem, 2024).
Activity calls are given as the source filed them. The calls are words filed in the database; no cut-off is given here.

Tests used:
Mus musculus [1] = test: Anti-colitis activity against DSS-induced ulcerative colitis mouse model assessed as decrease in hemafecia at 0.2 to 0.6 mg/kg, ip treated every 72 hrs for 9 days; format: functional, organism-based; settings: dose 0.2-0.6 mg/kg, time 9.0 day
How it was run: (§1)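 Mice given 2.5% DSS water days 1–7, then water to day 9. Dosing: i.p. 0.2 or 0.6 mg kg−1 in 50% PEG300 on days 2, 5, 8. Body weight and fecal occult blood scored daily. Colon length measured after sacrifice on day 9. Mean ± s.e.m.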

Mus musculus [2] = test: Anti-colitis activity against DSS-induced ulcerative colitis mouse model assessed as increase in colon length at 0.2 to 0.6 mg/kg, ip treated every 72 hrs for 9 days; format: functional, organism-based; settings: dose 0.2-0.6 mg/kg, time 9.0 day; how it was run: as §1
[3] = target: Nlrp3/Pycard (Mus musculus) (UniProt Q8R4B8+Q9EPB4); test: Inhibition of NLRP3-ASC interaction in LPS-treated mouse J774.A1 cells at 50 to 200 nM pretreated for 1 hr followed by nigericin treatment for 1 hr by Co-IP assay; format: cell-based; settings: dose 50-200 nM, time 2.0 hrs
Sequence of Nlrp3/Pycard (Mus musculus) (Q8R4B8 whole entry, looked up): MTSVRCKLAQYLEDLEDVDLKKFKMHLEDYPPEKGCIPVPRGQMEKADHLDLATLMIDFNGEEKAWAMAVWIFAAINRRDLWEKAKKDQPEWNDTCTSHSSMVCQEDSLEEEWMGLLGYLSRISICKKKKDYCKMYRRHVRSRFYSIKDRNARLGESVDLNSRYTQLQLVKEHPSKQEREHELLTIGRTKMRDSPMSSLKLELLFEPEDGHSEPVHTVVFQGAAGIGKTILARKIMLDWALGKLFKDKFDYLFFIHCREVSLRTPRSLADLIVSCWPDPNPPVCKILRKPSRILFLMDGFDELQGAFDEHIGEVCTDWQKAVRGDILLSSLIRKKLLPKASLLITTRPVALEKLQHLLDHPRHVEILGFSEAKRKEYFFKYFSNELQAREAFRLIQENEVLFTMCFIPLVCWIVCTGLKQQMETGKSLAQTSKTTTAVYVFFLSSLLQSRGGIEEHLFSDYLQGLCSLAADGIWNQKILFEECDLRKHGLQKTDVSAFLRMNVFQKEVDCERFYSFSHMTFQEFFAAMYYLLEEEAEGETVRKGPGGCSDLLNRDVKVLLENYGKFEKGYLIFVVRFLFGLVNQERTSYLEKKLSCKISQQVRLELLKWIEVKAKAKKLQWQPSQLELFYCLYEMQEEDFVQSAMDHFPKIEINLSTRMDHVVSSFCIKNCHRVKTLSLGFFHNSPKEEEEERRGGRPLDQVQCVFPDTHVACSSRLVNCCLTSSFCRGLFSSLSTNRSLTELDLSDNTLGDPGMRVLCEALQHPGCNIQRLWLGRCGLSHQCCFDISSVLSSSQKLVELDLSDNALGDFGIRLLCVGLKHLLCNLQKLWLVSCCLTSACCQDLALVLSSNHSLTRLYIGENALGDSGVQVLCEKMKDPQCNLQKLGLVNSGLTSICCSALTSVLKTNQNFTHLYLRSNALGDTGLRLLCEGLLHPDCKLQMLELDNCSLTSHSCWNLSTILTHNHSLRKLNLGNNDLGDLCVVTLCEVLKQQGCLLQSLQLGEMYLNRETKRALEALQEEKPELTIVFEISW
Sequence of Nlrp3/Pycard (Mus musculus) (Q9EPB4 whole entry, looked up): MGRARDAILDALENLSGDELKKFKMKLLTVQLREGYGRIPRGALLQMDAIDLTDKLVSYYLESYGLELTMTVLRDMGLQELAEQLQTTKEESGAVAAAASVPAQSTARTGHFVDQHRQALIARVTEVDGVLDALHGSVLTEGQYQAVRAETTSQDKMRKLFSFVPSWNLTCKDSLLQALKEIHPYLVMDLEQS
How it was run: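 Primed/treated J774A.1 cells (LPS 1 μg mL−1 5 h, compound, nigericin 10 μM 1 h) lysed on ice 30 min. Precleared with Protein A/G agarose overnight at 4 °C, then primary antibody (IgG control) overnight at 4 °C. Protein A/G added 6 h, beads washed five times with D-PBS, boiled in SDS buffer and western blotted.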

[4] = target: NACHT, LRR and PYD domains-containing protein 3 (Mus musculus) (UniProt Q8R4B8); test: Inhibition of NLRP3 inflammasome activation in mouse BMDM cells assessed as reduction in LPS-stimulated ASC specks formation at 50 to 200 nM pretreated for 1 hr followed by nigericin treatment for 30 mins by immunofluorescence analysis; format: cell-based; settings: dose 50-200 nM, time 1.5 hrs
Sequence of NACHT, LRR and PYD domains-containing protein 3 (Mus musculus) (Q8R4B8 whole entry, the tested form may be a part): as the sequence (Q8R4B8 whole entry, looked up) above
How it was run: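 BMDMs primed with LPS 1.5 μg mL−1 for 3 h at 37 °C, compound for 1 h, nigericin 10 μM for 30 min. Fixed in 4% paraformaldehyde and permeabilized with 1% Triton X-100. Blocked in 1% BSA, primary antibody overnight at 4 °C, rhodamine secondary plus DAPI. ASC specks counted by fluorescence microscopy.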

[5] = target: NACHT, LRR and PYD domains-containing protein 3 (Mus musculus) (UniProt Q8R4B8); test: Inhibition of NLRP3 inflammasome activation in mouse J774.A1 cells assessed as NLRP3 ubiquitination at 100 nM pretreated for 1 hr followed by nigericin treatment for 1 hr; settings: time 2.0 hrs
[6] = target: NACHT, LRR and PYD domains-containing protein 3 (Mus musculus) (UniProt Q8R4B8); test: Inhibition of NLRP3 inflammasome activation in mouse J774.A1 cells assessed as reduction in caspase-1 p20 subunits release at 50 to 200 nM pretreated for 1 hr followed by nigericin treatment for 1 hr by Western blot analysis; format: cell-based; settings: dose 50-200 nM, time 2.0 hrs
How it was run: (§2)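 J774A.1 cells, LPS 1 μg mL−1 for 5 h, compound exposure, nigericin 10 μM 1 h. RIPA lysis with protease inhibitor and BCA quantitation, then SDS-PAGE/PVDF. Blocked 5% milk, primary antibodies overnight at 4 °C, HRP secondaries, ECL detection.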

Colon = test: Anti-colitis activity against DSS-induced ulcerative colitis mouse model assessed as increase in crypt architecture in colon tissue at 0.2 to 0.6 mg/kg, ip treated every 72 hrs for 9 days by H and E staining based analysis; format: functional, organism-based; settings: dose 0.2-0.6 mg/kg, time 9.0 day
How it was run: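 Colons were taken on day 9 from 2.5% DSS-fed mice (DSS days 1–7). Dosing was i.p. 0.2 or 0.6 mg kg−1 in 50% PEG300 on days 2, 5, 8. H&E-stained sections imaged at ×20 and scored for inflammatory infiltration, goblet cell depletion and crypt loss.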

[7] = target: NACHT, LRR and PYD domains-containing protein 3 (Mus musculus) (UniProt Q8R4B8); test: Inhibition of NLRP3 inflammasome activation in mouse BMDM cells assessed as reduction in LPS-stimulated IL-1beta level at 50 to 200 nM pretreated for 1 hr followed by nigericin treatment for 30 mins by ELISA; format: cell-based; settings: dose 50-200 nM, time 1.5 hrs
How it was run: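 Bone-marrow macrophages in RPMI 1640/10% FBS/M-CSF. LPS priming at 0.5 μg mL−1 for 3 h, compound 1 h. NLRP3 then triggered by nigericin 10 μM for 0.5 h or imiquimod 900 μM for 2 h. Supernatant IL-1β by ELISA.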

[8] = target: NACHT, LRR and PYD domains-containing protein 3 (Mus musculus) (UniProt Q8R4B8); test: Inhibition of NLRP3 inflammasome activation in mouse J774.A1 cells assessed as reduction in mature IL-1beta release at 50 to 200 nM pretreated for 1 hr followed by nigericin treatment for 1 hr by Western blot analysis; format: cell-based; settings: dose 50-200 nM, time 2.0 hrs; how it was run: as §2
[9] = target: Signal transducer and activator of transcription 3 (Mus musculus) (UniProt P42227); test: Inhibition of STAT3 expression in LPS-treated mouse J774.A1 cells at 50 to 200 nM treated for 1 hr by Western blot analysis; format: cell-based; settings: dose 50-200 nM
Sequence of Signal transducer and activator of transcription 3 (Mus musculus) (P42227 whole entry): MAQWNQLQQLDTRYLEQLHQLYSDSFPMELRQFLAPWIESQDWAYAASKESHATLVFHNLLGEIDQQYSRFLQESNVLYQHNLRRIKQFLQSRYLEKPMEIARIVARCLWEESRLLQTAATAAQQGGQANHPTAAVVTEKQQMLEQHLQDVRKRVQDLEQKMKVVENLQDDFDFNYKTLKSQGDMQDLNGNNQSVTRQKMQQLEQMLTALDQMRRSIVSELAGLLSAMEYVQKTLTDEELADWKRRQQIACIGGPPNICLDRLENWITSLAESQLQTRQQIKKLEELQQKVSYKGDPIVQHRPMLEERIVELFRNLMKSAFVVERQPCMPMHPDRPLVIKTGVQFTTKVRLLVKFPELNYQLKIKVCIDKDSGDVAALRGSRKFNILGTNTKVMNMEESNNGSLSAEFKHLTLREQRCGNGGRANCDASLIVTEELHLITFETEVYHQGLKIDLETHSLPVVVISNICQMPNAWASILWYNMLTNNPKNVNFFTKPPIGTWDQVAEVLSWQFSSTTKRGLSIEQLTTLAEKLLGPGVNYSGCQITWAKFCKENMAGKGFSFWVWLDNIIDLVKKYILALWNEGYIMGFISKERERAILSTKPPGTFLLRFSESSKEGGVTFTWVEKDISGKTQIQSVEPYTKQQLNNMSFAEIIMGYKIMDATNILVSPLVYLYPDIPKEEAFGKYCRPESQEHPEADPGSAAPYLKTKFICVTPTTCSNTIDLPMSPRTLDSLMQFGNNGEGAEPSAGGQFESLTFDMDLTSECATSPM
How it was run: (§3)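 J774A.1 cells pretreated with LPS and compound, lysed in RIPA. pSTAT1, STAT1, pSTAT3, STAT3, pSTAT5 and STAT5 detected by SDS-PAGE western blot with ECL.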

J774.A1 = test: Inhibition of STAT5 expression in LPS-treated mouse J774.A1 cells assessed as reduction in STAT5 phosphorylation at 50 to 200 nM treated for 1 hr by Western blot analysis; format: cell-based; settings: dose 50-200 nM; how it was run: as §3
[10] = target: NACHT, LRR and PYD domains-containing protein 3 (Mus musculus, UniProt Q8R4B8); test: Inhibition of NLRP3 inflammasome activation in mouse J774.A1 cells assessed as reduction in LPS-stimulated IL-1beta level pretreated for 1 hr followed by nigericin treatment for 1 hr by ELISA; format: cell-based
Sequence of NACHT, LRR and PYD domains-containing protein 3 (Q8R4B8 whole entry, the tested form may be a part): as the sequence (Q8R4B8 whole entry, looked up) above
How it was run: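 J774A.1 cells (DMEM, 10% FBS) primed with LPS 1 μg mL−1 for 5 h, compound 1 h, then nigericin 10 μM for 1 h. Supernatant IL-1β by ELISA; IC50 from three separate determinations.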

inhibition [3]: Active
inhibition [4]: Active
inhibition [5]: Active
inhibition [6]: Active
inhibition [7]: Active
inhibition [8]: Active
inhibition [9]: inactive
IC50 [10]: 130 nM
SMILES: Cc1cc(/C=C/C(=O)c2ccc(C(=O)N[C@@H](Cc3ccccc3)C(=O)N[C@@H](CC(C)C)B(O)O)cc2)cc(C)c1O
Activity (Mus musculus [1]): Active
Activity (Mus musculus [2]): Active
Activity (Colon): Active
inhibition (J774.A1): Active
